Tests used:
[1] = Drug metabolism in human liver microsomes assessed as compound turnover at 10 uM after 1 hr by LC-MS/MS analysis in presence of NADPH; format: ADME; settings: read-out: Drug metabolism
Method in brief: (§1)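 Pooled HLM at 1 mg/ml protein, incubated with 10 µM [14C]saxagliptin and 1 mM NADPH in 100 mM phosphate buffer pH 7.4 at 37°C for 60 min. Quenched with ice-cold acetonitrile; supernatant analysed by LC-MS/MS and off-line radioanalysis.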

Hepatocyte [2] = assay: Cytotoxicity against human hepatocytes assessed as change in morphological integrity up to 25 uM; format: cell-based
[3] = Oral bioavailability in dog; format: ADME, organism-based, Canis lupus familiaris; settings: in vivo
Hepatocyte [4] = assay: Induction of CYP3A4 mRNA expression in human hepatocytes assessed as testosterone 6beta-hydroxylation up to 25 uM by LC-MS/MS analysis; format: ADME, cell-based
Method in brief: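 Primary hepatocytes from three donors treated once daily for 3 days: saxagliptin 0.2–25 µM, M2 0.2–100 µM, 0.1% DMSO as vehicle. Microsomal activity assayed by LC-MS/MS: phenacetin 100 µM with 0.02 mg/ml protein (CYP1A2), bupropion 250 µM with 0.02 mg/ml (CYP2B6), testosterone 200 µM with 0.01 mg/ml (CYP3A4). mRNA measured by TaqMan qPCR as 2^ΔCT relative to endogenous control and DMSO.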

[5] = Oral bioavailability in monkey; format: ADME, organism-based, Macaca mulatta; settings: rhesus monkey, in vivo
Cytochrome P450 1A2 = molecular target: T1, Cytochrome P450 1A2 (Homo sapiens, UniProt P05177); assay: Inhibition of CYP1A2 in human liver microsomes assessed as phenacetin O-deethylation after 3 mins by LC-MS/MS analysis in presence of NADPH; format: ADME
T1 sequence (P05177 whole entry): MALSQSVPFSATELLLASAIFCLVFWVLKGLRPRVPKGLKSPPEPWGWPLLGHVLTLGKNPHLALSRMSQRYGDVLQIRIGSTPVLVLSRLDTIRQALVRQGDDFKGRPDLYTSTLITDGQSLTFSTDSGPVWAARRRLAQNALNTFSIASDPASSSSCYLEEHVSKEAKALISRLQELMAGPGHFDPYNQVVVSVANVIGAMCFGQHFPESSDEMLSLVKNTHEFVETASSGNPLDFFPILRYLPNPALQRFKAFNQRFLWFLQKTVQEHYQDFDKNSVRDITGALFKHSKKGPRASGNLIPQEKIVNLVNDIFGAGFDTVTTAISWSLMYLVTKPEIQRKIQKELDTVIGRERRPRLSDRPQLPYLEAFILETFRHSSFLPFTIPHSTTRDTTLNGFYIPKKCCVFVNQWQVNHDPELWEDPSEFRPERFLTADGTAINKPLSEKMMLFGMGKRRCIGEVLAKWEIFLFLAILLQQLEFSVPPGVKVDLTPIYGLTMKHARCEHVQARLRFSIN

Liver microsome = assay: Drug level in human liver microsomes treated with 10 uM of [14C]saxagliptin after 1 hr by LC-MS/MS analysis in presence of NADPH; format: ADME; method in brief: as §1
Cytochrome P450 2A6 = molecular target: T2, Cytochrome P450 2A6 (Homo sapiens, UniProt P11509); assay: Inhibition of CYP2A6 in human liver microsomes assessed as coumarin 7-hydroxylation preincubated for 15 mins by LC-MS/MS analysis in presence of NADPH; format: ADME
T2 sequence (P11509 whole entry): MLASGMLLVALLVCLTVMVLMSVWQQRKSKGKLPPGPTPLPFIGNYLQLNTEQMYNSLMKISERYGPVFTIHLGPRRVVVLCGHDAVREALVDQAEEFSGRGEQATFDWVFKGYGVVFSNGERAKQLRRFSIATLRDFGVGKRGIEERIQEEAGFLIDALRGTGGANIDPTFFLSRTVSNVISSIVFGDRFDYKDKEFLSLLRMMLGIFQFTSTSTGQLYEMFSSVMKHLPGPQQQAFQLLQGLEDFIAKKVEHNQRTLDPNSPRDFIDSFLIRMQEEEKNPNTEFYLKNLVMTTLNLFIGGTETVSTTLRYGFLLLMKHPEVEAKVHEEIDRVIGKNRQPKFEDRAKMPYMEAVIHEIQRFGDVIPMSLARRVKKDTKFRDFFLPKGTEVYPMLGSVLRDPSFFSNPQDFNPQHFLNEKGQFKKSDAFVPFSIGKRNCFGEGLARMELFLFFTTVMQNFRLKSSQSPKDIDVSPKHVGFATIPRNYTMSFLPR

Hepatocyte [6] = assay: Cytotoxicity against human hepatocytes assessed as change in morphological integrity up to 100 uM; format: cell-based

Compound | metabolised at 1 h, 10 µM [1] [%] | Activity (Hepatocyte [2]) | bioavailability [3] [%] | Activity (Hepatocyte [4]) | bioavailability [5] [%] | IC50 (Cytochrome P450 1A2) [µM] | Drug metabolism (Liver microsome) | IC50 (Cytochrome P450 2A6) [µM] | Activity (Hepatocyte [6])
N#C[C@@H]1C[C@@H]2C[C@@H]2N1C(=O)[C@@H](N)C12CC3CC(CC(O)(C3)C1)C2 [SAXAGLIPTIN ANHYDROUS] | 32 | Non-toxic | 76 | Not Active | 51 | – | – | – | –
N#C[C@@H]1C[C@@H]2C[C@@H]2N1C(=O)[C@@H](N)C12CC3CC(O)(CC(O)(C3)C1)C2 | – | – | – | – | – | > 200 | metabolite_detected | > 200 | Non-toxic

Source: ChEMBL document CHEMBL3526095, “Characterization of the in vitro and in vivo metabolism and disposition and cytochrome P450 inhibition/induction profile of saxagliptin in human” (Drug Metab Dispos, 2012)
